An excerpt weighted towards active compounds, which were near 1.3% of everything screened.
MLL AF4-AF9 inh: inhibitors of human MLL-AF4/AF9 interaction; 0.47% of 350,000 active; inhibition, % at 10 µM; AlphaScreen, biotin-AF4 peptide binding to FLAG-AF9; P42568;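 active means every replicate reaching a set inhibition limit, whatever the replicate mean, cut at about 25% in these data; inconclusive means mean inhibition reaches that limit but some replicates miss it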;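 further: 0% = plate neutral control median and 100% = total signal loss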
Target sequence (P42568 whole entry, looked up): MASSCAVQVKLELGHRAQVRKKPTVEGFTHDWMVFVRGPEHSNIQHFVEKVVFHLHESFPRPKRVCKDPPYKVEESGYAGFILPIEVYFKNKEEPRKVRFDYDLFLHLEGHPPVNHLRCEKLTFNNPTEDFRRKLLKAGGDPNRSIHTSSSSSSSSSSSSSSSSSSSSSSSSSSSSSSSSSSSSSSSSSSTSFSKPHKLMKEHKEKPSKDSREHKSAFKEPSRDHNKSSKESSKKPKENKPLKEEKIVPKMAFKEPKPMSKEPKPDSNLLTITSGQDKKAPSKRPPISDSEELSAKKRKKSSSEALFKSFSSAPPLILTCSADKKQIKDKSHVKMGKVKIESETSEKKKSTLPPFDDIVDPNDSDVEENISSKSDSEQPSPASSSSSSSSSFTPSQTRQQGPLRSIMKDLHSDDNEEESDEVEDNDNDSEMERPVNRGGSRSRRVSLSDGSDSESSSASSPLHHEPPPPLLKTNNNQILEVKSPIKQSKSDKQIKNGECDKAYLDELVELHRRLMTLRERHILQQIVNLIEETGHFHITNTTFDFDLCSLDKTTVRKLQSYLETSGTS
FN deposition inh: fibronectin deposition inhibition; AH1F fibroblasts, Alexa488-fibronectin deposition fluorescence, overnight; inhibition, % at 12.6 µM; 0.086% of 350,000 active;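 active means mean inhibition across replicates of 30% or more, regardless of how many single replicates reach that level; inconclusive means mean under 30% yet at least half of replicates reach 30%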;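 further: positive control wells lacked labelled fibronectin entirely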
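material = AH1F fibroblast monolayer depositing Alexa488-labelled fibronectin into matrix | amount = 10000 AH1F cells/well | buffer or medium = DMEM plus 2% serum, read in PBS | incubation = 1 h cell adhesion before compound, then overnight fibronectin incubation | detection = fluorescence at 485 nm excitation, 525 nm emission | evaluation = percent inhibition as loss of matrix-bound fibronectin fluorescence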
PDI inh: PDI (human) enzyme inhibition; P07237; PDI insulin aggregation turbidity, A650, 90 min; inhibition, % at 10 µM; 0.052% of 350,000 active;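 active means mean inhibition across replicates of 30% or more, whatever share of single replicates reach that level; inconclusive means mean inhibition below 30% while every single replicate reaches 30%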
ERp5 block: blocks human ERp5 reductase activity on insulin; Q15084; ERp5 insulin aggregation, absorbance 650 nm, 90 min; inhibition, % at 9.99 µM; 0.05% of 350,000 active;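 active means mean replicate inhibition above about 25%, with every replicate also reaching it, limit read from the data, passing the limit was not always enough; inconclusive means only one of those two criteria met; inactive means neither criterion met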
SIRT5 inh: sirtuin-5 (human) deacylase inhibition. Q9NXA8. Purified SirT5, succinyl-peptide AMC, trypsin-coupled fluorescence. inhibition, % at 15 µM. 1.1% of 330,000 active; in the data active means inhibition above about 15%; inconclusive means no clear call, values can overlap the other calls
* hit, by the source's call; u = inconclusive; x = no result shown.

SMILES | MLL AF4-AF9 inh | FN deposition inh | PDI inh | ERp5 block | SIRT5 inh
N#C[C@@H]1[C@H](c2ccc(C#CC3CCCCC3)cc2)[C@H](CO)N1C(=O)Nc1ccc(F)cc1 | 1.1 | -5.6 | x | 2.7 | -1.2
c1ccc2c(C[C@@H]3CNCCN3CC3CCCCC3)cccc2c1 | 7.4 | 0.3 | -10.8 | 10.0 | -3.2
CC1=CC(=O)C=C(C)C1=NOS(=O)(=O)c1ccccc1 | x | x | 5.8 | x | x
C[C@@H](NC(=O)C[C@@H]1C[C@@H]2c3cc(NC(=O)c4ccc5c(c4)OCO5)ccc3O[C@@H]2[C@H](CO)O1)c1ccccc1 | -2.9 | x | x | -5.1 | 15.4*
Cc1cc(OCc2nc(N)nc(N)c2-c2ccc(Cl)c(Cl)c2)ccc1[N+](=O)[O-] | 2.6 | 34.0* | -8.4 | -10.3 | -5.1
Cc1ccc(C)c2c1cc(C)c1nnc(SCC(=O)NCc3ccc4c(c3)OCO4)n12 | 1.5 | 3.6 | 0.8 | 3.1 | 0.1
O=C(CCN1C(=O)C2CCCCC2C1=O)Nc1cc([N+](=O)[O-])ccc1Cl (stereo unspecified) | -1.1 | -0.3 | -4.7 | 1.1 | -1.0
COc1ccc(S(=O)(=O)Nc2ccc3c(c2)C(=O)N([C@H](C)CO)C[C@H](C)[C@@H](CN(C)C(=O)Nc2ccccc2)O3)cc1 | -2.1 | 1.7 | -2.2 | -0.3 | x
CC(C)n1c2ccccc2c2cc([N+](=O)[O-])ccc21 | 5.1 | 5.6 | -6.6 | -1.4 | -1.3
COc1ccc(S(=O)(=O)Nc2ccc3c(c2)C(=O)N([C@@H](C)CO)C[C@H](C)[C@@H](CN(C)C(=O)Nc2ccc(F)cc2)OCCCC[C@@H](C)O3)cc1 | 2.0 | x | x | -0.5 | 16.1*
CCOC(=O)C1(CCOc2ccccc2)CCN(Cc2ccc(OCCO)cc2)CC1 | 0.3 | -17.8 | 0.0 | 4.7 | 21.9*
N#Cc1ccc(NC(=S)/N=C(\N)c2ccccc2)cc1 | 2.4 | 7.4 | x | 7.5 | -7.2
C[C@H](CO)N1C[C@H](C)[C@H](CN(C)Cc2ccc(Cl)c(Cl)c2)Oc2ccc(N(C)C)cc2C1=O | 31.9* | -18.4 | x | -2.6 | 0.0
Cc1nc(N)sc1-c1csc(Nc2cccc(C(=O)O)c2)n1 | 6.1 | 7.3 | 1.6 | -4.5 | 27.4*
C[C@H]1CN([C@@H](C)CO)C(=O)c2c(c3ccccc3n2C)-c2ccccc2CO[C@@H]1CN(C)S(=O)(=O)c1ccc(Cl)cc1 | 0.8 | -2.2 | x | 9.1 | -0.5
O=C(CN1CCN(c2ccccc2O)CC1)Nc1ccnn1C1CCCC1 | 1.7 | x | -12.3 | 4.8 | -4.4
CCN(C[C@@H]1[C@@H](c2ccccc2)[C@H](CO)N1C(=O)C1CC1)C(=O)NC1CCCC1 | -2.9 | x | x | -9.2 | 32.0*
CN(C)c1ccc(NC(=O)C2C3C=CC(C3)C2C(=O)O)cc1 (stereo unspecified) | 29.3* | -0.5 | -10.5 | -0.4 | 1.3
O=C(C[C@H]1C[C@H]2c3cc(NS(=O)(=O)c4ccc(F)cc4)ccc3O[C@H]2[C@H](CO)O1)NCc1ccc(-c2ccccc2)cc1 | 0.2 | 4.3 | x | -3.4 | 17.9*
C[C@H](CO)N1C[C@H](C)[C@H](CN(C)S(=O)(=O)c2cccs2)Oc2c(NC(=O)C3CCCCC3)cccc2C1=O | -0.4 | -9.0 | x | -0.3 | 17.4*
COc1cc2c(cc1N)-c1ccc(N)cc1C2=O | 35.1* | -0.3 | -7.6 | -7.2 | x
COc1cccc(-n2c(SCC(=O)O)nnc2-c2cccnc2)c1 | 9.5 | x | -1.7 | -5.0 | 2.0
CCN(CC)S(=O)(=O)c1ccc(NC(=S)NC(=O)CC(C)C)cc1 | 1.7 | 1.2 | -14.7 | -4.9 | 33.1*
CNC[C@H]1OCCCC[C@@H](C)Oc2ccc(N(C)C)cc2C(=O)N([C@H](C)CO)C[C@H]1C | -22.3 | x | x | 5.5 | 15.2*
C[C@@H]1CCCCO[C@@H](CN(C)C)[C@H](C)CN([C@@H](C)CO)C(=O)c2cc(NC(=O)CCC(F)(F)F)ccc2O1 | -0.6 | x | x | -2.8 | 17.2*
SMILES | MLL AF4-AF9 inh | FN deposition inh | PDI inh | ERp5 block | SIRT5 inh
COc1ccc(NC(=O)N(C)C[C@H]2Oc3ccc(NS(=O)(=O)c4ccc(OC)cc4)cc3CC(=O)N([C@H](C)CO)C[C@H]2C)cc1 | -0.2 | x | x | 3.1 | 19.8*
COc1ccc(N2CCN(CC(=O)c3ccccc3)CC2)cc1 | 31.3* | -4.0 | 7.8 | 1.6 | 2.5
Cn1c(NC(=O)c2ccccc2F)cc(=O)n(C)c1=O | -10.2 | -5.7 | 0.8 | -4.2 | 0.6
CC1CCCN(CCOCCSc2ccccc2)C1 (stereo unspecified) | -0.8 | 12.0 | 6.3 | 2.6 | 21.2*
CN(C[C@H]1[C@H](c2ccccc2)[C@@H](CO)N1C(=O)C1CCC1)C(=O)c1ccccn1 | -3.6 | x | x | -0.5 | 15.7*
C[C@@H]1CN([C@@H](C)CO)C(=O)c2cc(N(C)C)ccc2O[C@H]1CN(C)Cc1ccc(Cl)c(Cl)c1 | 10.9 | -12.8 | x | 0.5 | 3.3
CC[n+]1c(C=C2C=C(C)OC(C)=C2)sc2ccccc21 | -0.1 | -45.0 | 9.1 | 1.4 | 19.3*
COc1ccc(CCNC(=O)Cn2ccc3c(OC)cccc3c2=O)cc1OC | 7.2 | 1.3 | 1.0 | 3.6 | 21.1*
COc1ccc(/C=N/Nc2cc(N(C)C)nc(N(C)C)n2)cc1 | 27.8* | 13.5 | -0.7 | 3.9 | 2.0
COc1ccc(S(=O)(=O)N(C)C[C@@H]2OCCCC[C@H](C)Oc3ccc(NS(=O)(=O)c4ccc(Cl)cc4)cc3C(=O)N([C@H](C)CO)C[C@@H]2C)cc1 | 0.4 | -1.0 | x | 2.1 | 12.3
Cc1ccc(S(=O)(=O)Nc2c(C)n(C)n(-c3ccccc3)c2=O)cc1C(=O)OC(C)C(=O)N(C)c1ccccc1 (stereo unspecified) | 0.9 | -2.5 | 18.0 | -3.4 | 1.0
COc1ccc(S(=O)(=O)Nc2ccc3c(c2)C(=O)N([C@@H](C)CO)C[C@H](C)[C@@H](CN(C)S(=O)(=O)c2ccc(OC)cc2)OCCCC[C@@H](C)O3)cc1 | x | 6.9 | x | x | x
Cn1c(N)c(C(=O)CSc2nnc(C3CC3)n2N)c(=O)n(C)c1=O | 0.7 | -3.1 | 5.0 | -9.1 | 19.4*
Cc1ccc(NC(=O)COCC(=O)Nc2ccc(C)cc2)cc1 | -3.8 | -0.7 | -1.6 | 1.5 | 0.0
Oc1ccccc1C=NCC(O)c1ccccc1 (stereo unspecified) | 5.3 | 0.7 | 1.4 | -4.6 | -4.3
Cc1ccc(S(=O)(=O)Nc2ccc3c(c2)C(=O)N([C@@H](C)CO)C[C@@H](C)[C@@H](CN(C)C(=O)Nc2ccc(F)cc2)OCCCC[C@H](C)O3)cc1 | -3.8 | 4.1 | x | -1.9 | 3.9
C[C@H](O)C#Cc1ccc2c(c1)O[C@@H](CN(C)Cc1ccccc1)[C@H](C)CN([C@@H](C)CO)S2(=O)=O | 3.5 | 14.3 | x | 14.9 | 3.7
O=C(O)CC(c1ccccc1)n1cccc1 (stereo unspecified) | x | 0.6 | -0.3 | x | x
COc1ccc(S(=O)(=O)N(C)C[C@H]2OCCCC[C@H](C)Oc3ccc(NS(=O)(=O)c4ccc(C)cc4)cc3C(=O)N([C@@H](C)CO)C[C@H]2C)cc1 | -1.1 | x | x | -5.4 | 19.6*
O=C(C[C@H]1CC[C@@H]2[C@H](COC[C@@H](O)CN2Cc2ccccc2F)O1)N[C@H]1CCN(Cc2ccccc2)C1 | -0.2 | x | x | -2.2 | 23.0*
Cc1ccc(-c2[nH]c3cc(C(=O)NCCCn4ccnc4)ccc3c(=O)c2O)cc1 | 56.7* | -6.4 | 15.1 | 1.0 | -1.9
Cc1ccc(C)c(N2CCN(CCCNC(=O)CCC(=O)N3CCOc4ccc(Cl)cc43)CC2)c1 | 7.7 | -9.0 | x | -3.5 | -1.7
Cc1noc(C)c1NC(=O)Nc1cccc2c1O[C@H](CN(C)Cc1ccccc1)[C@H](C)CN([C@H](C)CO)C2=O | 1.1 | x | x | 2.9 | -1.4

Source: PubChem
